In ChEMBL document CHEMBL4819114, “Discovery of a potent and selective Axl inhibitor in preclinical model” (Bioorg Med Chem, 2021):
Values after ≈ are worked out from the molar mass of the structure shown. Active and inactive are the calls of the source. No cut-off for these calls is given here.

Tested on: BaF3
Assay: Antitumor activity against mouse BaF3 cells expressing Axl xenografted in C3H mouse assessed as reduction in tumor growth at 1 to 10 mg/kg, po administered for 4 days and measured on day 4
Settings: dose 1-10 mg/kg, time 4.0 day

SMILES | TGI
CC(C)n1cc(C(=O)Nc2ccc(Oc3cc(NC(=O)N4CCC(N5CCN(C)CC5)CC4)ncn3)cc2)c(=O)n(-c2ccc(F)cc2)c1=O | Active

Tested on: not listed separately
Assay: Tmax in CAnN.Cg-Foxnlnu/Cr1Crlj mouse at 30 mg/kg, po measured upto 24 hrs by LC-MS/MS analysis
Assay type: ADME, organism-based
Settings: in vivo
Method in brief: (§1)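 Single oral dose in DMSO/Tween80/5% glucose (7:13:80, v/v/v) to female mice. Blood taken from retinal vein at 0.5, 1, 2, 8 and 24 h and spun to plasma. Plasma precipitated with 20 volumes acetonitrile/methanol (7:3) containing propranolol and niflumic acid internal standards, then analysed by LC-MS/MS. Cmax, tmax and AUC(0-24h) derived from mean plasma concentration.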

SMILES | Tmax
CC(C)n1cc(C(=O)Nc2ccc(Oc3cc(NC(=O)N4CCC(N5CCN(C)CC5)CC4)ncn3)cc2)c(=O)n(-c2ccc(F)cc2)c1=O | 2 h

Tested on: not listed separately
Assay: AUC (0 to 24 hrs) in CAnN.Cg-Foxnlnu/Cr1Crlj mouse at 30 mg/kg, po measured upto 24 hrs by LC-MS/MS analysis
Assay type: ADME, organism-based
Set-up: route oral, dose 30 mg/kg, time <=24
Settings: in vivo
Method in brief: as §1

SMILES | AUC(0-t)
CC(C)n1cc(C(=O)Nc2ccc(Oc3cc(NC(=O)N4CCC(N5CCN(C)CC5)CC4)ncn3)cc2)c(=O)n(-c2ccc(F)cc2)c1=O | 18100 ng·h/mL

Tested on: not listed separately
Assay: Cmax in CAnN.Cg-Foxnlnu/Cr1Crlj mouse at 100 mg/kg, po measured upto 24 hrs by LC-MS/MS analysis
Assay type: ADME, organism-based
Set-up: route oral, dose 100 mg/kg, time <=24
Settings: in vivo
Method in brief: as §1

SMILES | Cmax
CC(C)n1cc(C(=O)Nc2ccc(Oc3cc(NC(=O)N4CCC(N5CCN(C)CC5)CC4)ncn3)cc2)c(=O)n(-c2ccc(F)cc2)c1=O | 13500 ng/mL

Tested on: not listed separately
Assay: Metabolic stability in mouse liver microsomes assessed as residual ratio measured after 30 mins in presence of NADPH by LC-MS/MS analysis relative to absence of NADPH
Assay type: ADME, Microsome
Settings: read-out: Stabilty
Method in brief: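 Incubation with mouse liver microsomes (0.5 mg/mL), 30 min at 37 °C, in 0.1 M potassium phosphate pH 7.4, 0.1 mM EDTA, 6 mM MgCl2 and an NADPH-generating system (β-NADP+, glucose-6-phosphate, G6P dehydrogenase). Quenched with acetonitrile/methanol (7:3) containing propranolol internal standard, then LC-MS/MS. Residual ratio with NADPH taken relative to without NADPH.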

SMILES | remaining at 0.5 h
CC(C)n1cc(C(=O)Nc2ccc(Oc3ccnc(NC(=O)CN(C)C)c3)cc2)c(=O)n(-c2ccc(F)cc2)c1=O | 19%
CN1CCC(CC(=O)Nc2cc(Oc3cc(F)c(NC(=O)c4cc5c(n(-c6ccccc6)c4=O)CCCC5=O)cc3F)ccn2)CC1 | 72%
CC(C)n1cc(C(=O)Nc2ccc(Oc3cc(NC(=O)N4CCC4)ncn3)cc2)c(=O)n(-c2ccc(F)cc2)c1=O | 79%
CN1CCN(C2CCN(C(=O)Nc3cc(Oc4cc(F)c(NC(=O)c5cc6c(n(-c7ccccc7)c5=O)CCCC6=O)cc4F)ccn3)CC2)CC1 | 78%
CC(C)n1cc(C(=O)Nc2ccc(Oc3cc(NC(=O)N4CCC(N5CCN(C)CC5)CC4)ncn3)cc2)c(=O)n(-c2ccc(F)cc2)c1=O | 88%
CN1CCC(CC(=O)Nc2cc(Oc3ccc(NC(=O)c4cn(C5CC5)c(=O)n(-c5ccc(F)cc5)c4=O)cc3F)ccn2)CC1 | 78%
CN1CCC(CC(=O)Nc2cc(Oc3ccc(NC(=O)c4cn(C5CCCC5)c(=O)n(-c5ccc(F)cc5)c4=O)cc3F)ccn2)CC1 | 63%
CN1CCN(C2CCN(C(=O)Nc3cc(Oc4ccc(NC(=O)c5cn(C6CCCC6)c(=O)n(-c6ccc(F)cc6)c5=O)cc4)ncn3)CC2)CC1 | 82%
CN1CCC(CC(=O)Nc2cc(Oc3ccc(NC(=O)c4cc5c(n(-c6ccccc6)c4=O)CCCC5=O)cc3F)ccn2)CC1 | 71%
CC(C)n1cc(C(=O)Nc2ccc(Oc3cc(NC(=O)C4CC4)ncn3)cc2)c(=O)n(-c2ccc(F)cc2)c1=O | 83%

Tested on: not listed separately
Assay: Toxicity in BALB/c mouse assessed as induction of necrosis in photoreceptor cells at 100 mg/kg, po administered for 14 days hematoxylin and eosin staining based assay
Assay type: organism-based
Settings: in vivo, 336 h, time 14 day
Method in brief: (§2)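 Female BALB/cAJcl mice (n = 3 or 5/group) dosed orally once daily for 14 days at 100 mg/kg; controls untreated. Body weight tracked. At necropsy after dosing, eyes fixed in 3% glutaraldehyde/2.5% formalin, paraffin-embedded, sectioned, stained with hematoxylin-eosin, and the retina examined histopathologically.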

SMILES | Activity
CC(C)n1cc(C(=O)Nc2ccc(Oc3cc(NC(=O)N4CCC(N5CCN(C)CC5)CC4)ncn3)cc2)c(=O)n(-c2ccc(F)cc2)c1=O | Non-Toxic

Tested on: not listed separately
Assay: Tmax in CAnN.Cg-Foxnlnu/Cr1Crlj mouse at 100 mg/kg, po measured upto 24 hrs by LC-MS/MS analysis
Assay type: ADME, organism-based
Settings: in vivo
Method in brief: as §1

SMILES | Tmax
CC(C)n1cc(C(=O)Nc2ccc(Oc3cc(NC(=O)N4CCC(N5CCN(C)CC5)CC4)ncn3)cc2)c(=O)n(-c2ccc(F)cc2)c1=O | 2 h

Tested on: not listed separately
Assay: Toxicity in BALB/c mouse assessed as effect on body weight at 100 mg/kg, po administered for 14 days
Assay type: organism-based
Settings: in vivo, 336 h, time 14 day
Method in brief: as §2

SMILES | Activity
CC(C)n1cc(C(=O)Nc2ccc(Oc3cc(NC(=O)N4CCC(N5CCN(C)CC5)CC4)ncn3)cc2)c(=O)n(-c2ccc(F)cc2)c1=O | Non-Toxic

Tested on: not listed separately
Assay: AUC (0 to 24 hrs) in CAnN.Cg-Foxnlnu/Cr1Crlj mouse at 100 mg/kg, po measured upto 24 hrs by LC-MS/MS analysis
Assay type: ADME, organism-based
Set-up: route oral, dose 100 mg/kg, time <=24
Settings: in vivo
Method in brief: as §1

SMILES | AUC(0-t)
CC(C)n1cc(C(=O)Nc2ccc(Oc3cc(NC(=O)N4CCC(N5CCN(C)CC5)CC4)ncn3)cc2)c(=O)n(-c2ccc(F)cc2)c1=O | 72700 ng·h/mL

Tested on: not listed separately
Assay: AUC (0 to 24 hrs) in CAnN.Cg-Foxnlnu/Cr1Crlj mouse at 10 mg/kg, po measured upto 24 hrs by LC-MS/MS analysis
Assay type: ADME, organism-based
Set-up: route oral, dose 10 mg/kg, time <=24
Settings: in vivo
Method in brief: as §1

SMILES | AUC(0-t)
CC(C)n1cc(C(=O)Nc2ccc(Oc3cc(NC(=O)N4CCC(N5CCN(C)CC5)CC4)ncn3)cc2)c(=O)n(-c2ccc(F)cc2)c1=O | 7290 ng·h/mL

Biological target: Tyrosine-protein kinase Lck (Homo sapiens) (UniProt P06239)
Sequence (P06239 2-509 limits assumed): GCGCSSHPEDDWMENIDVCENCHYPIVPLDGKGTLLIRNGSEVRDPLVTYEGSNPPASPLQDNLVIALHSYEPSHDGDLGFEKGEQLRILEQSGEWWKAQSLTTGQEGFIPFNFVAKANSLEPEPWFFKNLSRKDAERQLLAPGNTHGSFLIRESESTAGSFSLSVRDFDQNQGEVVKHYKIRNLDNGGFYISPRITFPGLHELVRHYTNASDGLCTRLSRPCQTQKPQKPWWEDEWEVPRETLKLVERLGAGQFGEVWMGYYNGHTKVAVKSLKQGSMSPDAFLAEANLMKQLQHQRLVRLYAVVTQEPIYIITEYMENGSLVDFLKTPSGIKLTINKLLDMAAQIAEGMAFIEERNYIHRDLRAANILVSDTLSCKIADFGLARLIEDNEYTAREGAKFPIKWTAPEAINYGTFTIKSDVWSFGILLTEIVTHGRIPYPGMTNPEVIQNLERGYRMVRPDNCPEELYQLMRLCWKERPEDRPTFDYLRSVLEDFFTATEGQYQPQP
Assay: Inhibition of LCK (unknown origin)
Settings: not given

SMILES | inhibition
CC(C)n1cc(C(=O)Nc2ccc(Oc3cc(NC(=O)N4CCC(N5CCN(C)CC5)CC4)ncn3)cc2)c(=O)n(-c2ccc(F)cc2)c1=O | inactive

Biological target: Hepatocyte growth factor receptor (Homo sapiens) (UniProt P08581)
Sequence (P08581 whole entry): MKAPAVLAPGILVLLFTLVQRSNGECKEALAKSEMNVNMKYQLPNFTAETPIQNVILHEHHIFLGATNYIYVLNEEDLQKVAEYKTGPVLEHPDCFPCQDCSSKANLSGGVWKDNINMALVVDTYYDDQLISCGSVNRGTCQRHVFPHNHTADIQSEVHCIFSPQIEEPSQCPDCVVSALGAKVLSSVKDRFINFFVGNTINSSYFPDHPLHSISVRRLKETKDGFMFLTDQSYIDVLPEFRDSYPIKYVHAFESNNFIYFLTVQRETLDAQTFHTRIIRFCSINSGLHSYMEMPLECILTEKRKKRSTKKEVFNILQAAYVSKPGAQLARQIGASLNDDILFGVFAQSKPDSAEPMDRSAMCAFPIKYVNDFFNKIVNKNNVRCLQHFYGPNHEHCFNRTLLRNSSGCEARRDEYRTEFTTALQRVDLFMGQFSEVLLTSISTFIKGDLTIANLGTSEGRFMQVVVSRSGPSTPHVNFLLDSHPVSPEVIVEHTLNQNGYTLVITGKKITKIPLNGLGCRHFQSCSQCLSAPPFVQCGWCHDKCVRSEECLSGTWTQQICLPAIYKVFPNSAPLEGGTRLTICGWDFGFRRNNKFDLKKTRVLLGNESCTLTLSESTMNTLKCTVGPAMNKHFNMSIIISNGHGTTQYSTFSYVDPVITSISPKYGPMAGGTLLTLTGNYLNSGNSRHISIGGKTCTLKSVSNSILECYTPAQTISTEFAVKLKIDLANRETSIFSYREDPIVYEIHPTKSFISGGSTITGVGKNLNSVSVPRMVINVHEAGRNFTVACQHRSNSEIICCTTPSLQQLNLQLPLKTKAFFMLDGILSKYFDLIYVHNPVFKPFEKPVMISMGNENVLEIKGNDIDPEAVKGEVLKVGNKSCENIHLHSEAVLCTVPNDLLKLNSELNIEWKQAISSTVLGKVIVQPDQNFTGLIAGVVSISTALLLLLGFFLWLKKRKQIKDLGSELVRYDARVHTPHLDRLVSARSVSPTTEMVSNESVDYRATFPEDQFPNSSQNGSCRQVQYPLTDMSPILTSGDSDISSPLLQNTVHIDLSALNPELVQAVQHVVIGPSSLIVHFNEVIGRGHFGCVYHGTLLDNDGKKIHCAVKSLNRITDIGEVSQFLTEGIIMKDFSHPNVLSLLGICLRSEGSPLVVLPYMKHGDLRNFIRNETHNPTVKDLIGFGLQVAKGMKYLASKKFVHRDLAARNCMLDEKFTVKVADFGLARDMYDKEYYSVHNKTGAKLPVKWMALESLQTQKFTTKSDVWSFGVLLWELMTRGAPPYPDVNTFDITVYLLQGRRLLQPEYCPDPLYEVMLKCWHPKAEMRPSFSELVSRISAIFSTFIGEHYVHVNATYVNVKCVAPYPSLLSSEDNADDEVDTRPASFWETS
Assay: Inhibition of c-Met (unknown origin)
Settings: not given

SMILES | inhibition
CC(C)n1cc(C(=O)Nc2ccc(Oc3cc(NC(=O)N4CCC(N5CCN(C)CC5)CC4)ncn3)cc2)c(=O)n(-c2ccc(F)cc2)c1=O | inactive

Tested on: not listed separately
Assay: Tmax in CAnN.Cg-Foxnlnu/Cr1Crlj mouse at 10 mg/kg, po measured upto 24 hrs by LC-MS/MS analysis
Assay type: ADME, organism-based
Settings: in vivo
Method in brief: as §1

SMILES | Tmax
CC(C)n1cc(C(=O)Nc2ccc(Oc3cc(NC(=O)N4CCC(N5CCN(C)CC5)CC4)ncn3)cc2)c(=O)n(-c2ccc(F)cc2)c1=O | 2 h

Tested on: not listed separately
Assay: Cmax in CAnN.Cg-Foxnlnu/Cr1Crlj mouse at 10 mg/kg, po measured upto 24 hrs by LC-MS/MS analysis
Assay type: ADME, organism-based
Set-up: route oral, dose 10 mg/kg, time <=24
Settings: in vivo
Method in brief: as §1

SMILES | Cmax
CC(C)n1cc(C(=O)Nc2ccc(Oc3cc(NC(=O)N4CCC(N5CCN(C)CC5)CC4)ncn3)cc2)c(=O)n(-c2ccc(F)cc2)c1=O | 1580 ng/mL

Tested on: not listed separately
Assay: Kinetic solubility of compound in PBS buffer at pH 7 incubated for 15 mins by HPLC-UV analysis
Settings: not given

SMILES | solubility kinetic at 0.25 h
CC(C)n1cc(C(=O)Nc2ccc(Oc3ccnc(NC(=O)CN(C)C)c3)cc2)c(=O)n(-c2ccc(F)cc2)c1=O | 32 µM (≈ 17.9 µg/mL)
CN1CCC(CC(=O)Nc2cc(Oc3cc(F)c(NC(=O)c4cc5c(n(-c6ccccc6)c4=O)CCCC5=O)cc3F)ccn2)CC1 | 50 µM (≈ 32.1 µg/mL)
CC(C)n1cc(C(=O)Nc2ccc(Oc3cc(NC(=O)N4CCC4)ncn3)cc2)c(=O)n(-c2ccc(F)cc2)c1=O | 36 µM (≈ 20.1 µg/mL)
CN1CCN(C2CCN(C(=O)Nc3cc(Oc4cc(F)c(NC(=O)c5cc6c(n(-c7ccccc7)c5=O)CCCC6=O)cc4F)ccn3)CC2)CC1 | 43 µM (≈ 30.6 µg/mL)
CC(C)n1cc(C(=O)Nc2ccc(Oc3cc(NC(=O)N4CCC(N5CCN(C)CC5)CC4)ncn3)cc2)c(=O)n(-c2ccc(F)cc2)c1=O | 89 µM (≈ 61 µg/mL)
CN1CCC(CC(=O)Nc2cc(Oc3ccc(NC(=O)c4cn(C5CC5)c(=O)n(-c5ccc(F)cc5)c4=O)cc3F)ccn2)CC1 | 82 µM (≈ 51.7 µg/mL)
CN1CCC(CC(=O)Nc2cc(Oc3ccc(NC(=O)c4cn(C5CCCC5)c(=O)n(-c5ccc(F)cc5)c4=O)cc3F)ccn2)CC1 | 70 µM (≈ 46.1 µg/mL)
CN1CCN(C2CCN(C(=O)Nc3cc(Oc4ccc(NC(=O)c5cn(C6CCCC6)c(=O)n(-c6ccc(F)cc6)c5=O)cc4)ncn3)CC2)CC1 | 80 µM (≈ 56.9 µg/mL)
CN1CCC(CC(=O)Nc2cc(Oc3ccc(NC(=O)c4cc5c(n(-c6ccccc6)c4=O)CCCC5=O)cc3F)ccn2)CC1 | 75 µM (≈ 46.8 µg/mL)
CC(C)n1cc(C(=O)Nc2ccc(Oc3cc(NC(=O)C4CC4)ncn3)cc2)c(=O)n(-c2ccc(F)cc2)c1=O | 6 µM (≈ 3.27 µg/mL)

Tested on: not listed separately
Assay: Cmax in CAnN.Cg-Foxnlnu/Cr1Crlj mouse at 30 mg/kg, po measured upto 24 hrs by LC-MS/MS analysis
Assay type: ADME, organism-based
Set-up: route oral, dose 30 mg/kg, time <=24
Settings: in vivo
Method in brief: as §1

SMILES | Cmax
CC(C)n1cc(C(=O)Nc2ccc(Oc3cc(NC(=O)N4CCC(N5CCN(C)CC5)CC4)ncn3)cc2)c(=O)n(-c2ccc(F)cc2)c1=O | 3790 ng/mL

Tested on: not listed separately
Assay: Toxicity in C3H mouse xenografted with mouse BaF3 cells assessed as effect on body weight at 1 to 10 mg/kg, po administered for 4 days and measured on day 4
Settings: in vivo, 96 h

SMILES | Activity
CC(C)n1cc(C(=O)Nc2ccc(Oc3cc(NC(=O)N4CCC(N5CCN(C)CC5)CC4)ncn3)cc2)c(=O)n(-c2ccc(F)cc2)c1=O | Non-Toxic

Biological target: T1, Tyrosine-protein kinase receptor TYRO3 (Homo sapiens) (UniProt Q06418)
T1 sequence (whole entry): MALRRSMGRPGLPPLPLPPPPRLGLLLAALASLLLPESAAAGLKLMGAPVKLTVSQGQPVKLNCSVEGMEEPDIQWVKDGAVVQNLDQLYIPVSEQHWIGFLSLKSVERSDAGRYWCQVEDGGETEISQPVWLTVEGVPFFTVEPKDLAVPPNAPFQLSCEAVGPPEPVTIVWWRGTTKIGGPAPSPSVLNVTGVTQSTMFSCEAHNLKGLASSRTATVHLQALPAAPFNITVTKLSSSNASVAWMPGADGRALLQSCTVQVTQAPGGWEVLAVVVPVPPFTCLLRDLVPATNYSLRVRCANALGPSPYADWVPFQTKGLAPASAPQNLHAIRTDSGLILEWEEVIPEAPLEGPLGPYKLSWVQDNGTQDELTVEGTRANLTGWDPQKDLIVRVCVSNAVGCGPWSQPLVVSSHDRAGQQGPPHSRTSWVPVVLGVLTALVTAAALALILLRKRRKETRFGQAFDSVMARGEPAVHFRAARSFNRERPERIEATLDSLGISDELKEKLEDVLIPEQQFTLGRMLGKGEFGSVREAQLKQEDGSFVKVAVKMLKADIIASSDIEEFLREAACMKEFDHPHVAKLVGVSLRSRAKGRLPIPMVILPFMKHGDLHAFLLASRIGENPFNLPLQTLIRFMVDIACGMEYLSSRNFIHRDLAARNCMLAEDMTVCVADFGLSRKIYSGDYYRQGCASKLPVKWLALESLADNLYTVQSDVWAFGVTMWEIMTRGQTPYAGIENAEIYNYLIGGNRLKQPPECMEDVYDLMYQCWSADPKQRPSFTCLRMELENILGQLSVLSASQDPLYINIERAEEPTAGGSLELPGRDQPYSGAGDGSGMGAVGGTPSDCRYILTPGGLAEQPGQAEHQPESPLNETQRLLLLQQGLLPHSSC
Assay: Inhibition of Tyro3 (unknown origin)
Settings: not given

SMILES | inhibition
CC(C)n1cc(C(=O)Nc2ccc(Oc3cc(NC(=O)N4CCC(N5CCN(C)CC5)CC4)ncn3)cc2)c(=O)n(-c2ccc(F)cc2)c1=O | inactive
